Only some compounds are listed: those with a hit (about 1.9% of all), similar ones and a draw of the others.
MsrA inh = bovine MsrA enzyme inhibitors, primary screen, biochemical, absorbance, HTS | Methionine sulfoxide reductase A (Bos taurus) | inhibition, % at 15.5 µM | hit rate 0.75% among 360,000 | purified bovine MsrA, absorbance read-out | AID 651718, 2012; in the data active means inhibition above about 4.5%
UCH37 inh = inhibitors of human UCH37 deubiquitinase, primary screen, biochemical, Ub-AMC cleavage, fluorescence. Ubiquitin carboxyl-terminal hydrolase isozyme L5 (Homo sapiens), Q9Y5K5. AID 588478, 2011. inhibition, % (test concentration not listed). hit rate 0.33% among 330,000. purified proteasome/UCH37;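 active means mean inhibition over replicate wells above about 20%, limit read from the data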
Target sequence (Q9Y5K5 whole entry, looked up): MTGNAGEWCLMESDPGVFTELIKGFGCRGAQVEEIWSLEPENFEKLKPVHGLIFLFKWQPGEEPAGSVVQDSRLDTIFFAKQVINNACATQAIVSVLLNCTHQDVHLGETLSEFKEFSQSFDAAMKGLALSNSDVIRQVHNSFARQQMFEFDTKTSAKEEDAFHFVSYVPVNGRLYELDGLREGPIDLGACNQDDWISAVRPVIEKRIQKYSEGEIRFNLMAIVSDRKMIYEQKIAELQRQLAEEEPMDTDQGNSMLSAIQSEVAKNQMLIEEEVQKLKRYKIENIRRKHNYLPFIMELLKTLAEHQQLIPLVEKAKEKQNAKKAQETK
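system = Proteasome-associated human UCH37 deubiquitinase | amount = 0.15 nM proteasome as dispensed | medium = pH 7.4 Tris-HCl (50 mM) with ovalbumin, ATP-MgCl2, DTT | incubation = 30 min preincubation with enzyme, 25 min cleavage at room temperature | detection = AMC fluorescence 355/460 nm | read-out basis = percent inhibition | controls = no-proteasome and no-compound wells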
MsrA act = bovine MsrA enzyme activators, primary screen, biochemical, absorbance, HTS. hit rate 0.3% among 360,000. Methionine sulfoxide reductase A (Bos taurus). activation, % at 10.6 µM. purified bovine MsrA, absorbance read-out; in the data active means activation above about 7.5%
aDG glyco up = activators of alpha-DG glycosylation, primary screen, uHTS, Pro5-aDG cells, AlphaScreen. alpha-DG glycosylation AlphaScreen (IIH6); 0% Pro5, 100% B10-LARGE cell signal. hit rate 0.22% among 360,000. activation, % at 10 µM;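 active means activation of at least 8% versus controls, or a plate z-score of at least 8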;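 further: Pro5 are CHO cells carrying HIG-tagged alpha-DG that lacks glycosylation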
Glyco luc inh = increase of ERlucT glycosylation luciferase signal, primary screen, N-linked glycosylation inhibitor project, D54 ERlucT cells, luminescence, set 2; hit rate 0.23% among 360,000; AID 588692, 2011; reporter increase, % at 12.5 µM; D54 ERlucT glycosylation luciferase reporter, 24 h; percent of 100 nM tunicamycin response;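 active means mean luciferase reporter signal, scaled so untreated is 0 and the glycosylation-blocking control 100, at or above a set limit in every replicate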;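 further: luciferase carries N-glycosylation sites so blocking glycosylation raises the light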
Vif imaging = HIV Vif self-association inhibitors, primary screen, imaging, HEK293T, single point. HEK293T cells, Vif self-association by quenched fluorescence, 24 h. hit rate 0.35% among 340,000. AID 602346, 2012. inhibition, % at 7.49 µM; in the data active means inhibition above about 50%, passing the limit was not always enough
aDG conf = alpha-DG glycosylation enhancers, retest, confirmation, single concentration, Pro5-aDG cells | hit rate 17% among 600 | IIH6 AlphaLISA; scaled to LARGE-overexpressing B10 cells as 100% | activation, % at 10 µM (by protocol) | shares compounds with aDG glyco up;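 active means activation of at least 7% in one or more replicates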;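 further: cells exposed to compound for two days before detection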
Of the large screens only hits and unclear results are named; the others gave an inactive call (follow-up assays come after a bar, where shown).

O=C(OCc1ccccc1)N1CCC2CC1c1cc(N3CCCCC3)ccc12 (configuration not stated)	aDG glyco up 5.9 (no result: UCH37 inh) | aDG conf inactive
CC(Oc1ccc(Cl)cc1Cl)C(=O)NN=C1CCCc2ccccc21 (configuration not stated)	none (no result: MsrA inh, MsrA act, aDG glyco up, Glyco luc inh, Vif imaging)
O=C(Nc1ccccc1F)c1ccc([N+](=O)[O-])s1	aDG glyco up 16.3 | aDG conf 3.7
O=C1NC(Cc2ccccc2)c2nc3cc(F)ccc3c(=O)n2-c2ncccc21 (configuration not stated)	none (no result: UCH37 inh, Vif imaging)
COc1ccc(CN=Cc2[nH]c3ccc(Br)c(Cl)c3c2O)cc1	none
COc1ccc2cc(CN(C(=O)Nc3ccccc3)C3CCCC3)c(=O)[nH]c2c1	aDG glyco up 16.2 | aDG conf inactive
COC(=O)NN=Cc1ccc(-c2ccc(C)c(Cl)c2)o1	none (no result: MsrA inh, MsrA act, aDG glyco up, Glyco luc inh, Vif imaging)
Cc1ccc(OCCCCn2ccnc2C)c(C)c1	aDG glyco up 3.0 | aDG conf inactive
O=C(O)CC1SC(=NN=C2CCCCC2)N(c2ccccc2)C1=O (configuration not stated)	none (no result: MsrA inh, MsrA act, aDG glyco up, Glyco luc inh, Vif imaging)
Cc1ccc(S(=O)(=O)N2CCN(CC(=O)NN=Cc3cc([N+](=O)[O-])ccc3Cl)CC2)cc1	none (no result: MsrA inh, MsrA act, aDG glyco up, Glyco luc inh, Vif imaging)
O=C(Nc1nnc(S(=O)(=O)N2CCOCC2)s1)c1ccc(F)cc1	aDG glyco up 8.7 | aDG conf inactive
CCN1/C(=C/C=C/c2sc3ccccc3[n+]2CC)Sc2ccccc21	none (no result: MsrA inh)
Cc1ccccc1N(CC(=O)NN=Cc1cc(C)n(-c2ccccc2C)c1C)S(C)(=O)=O	none (no result: MsrA inh, MsrA act, aDG glyco up, Glyco luc inh, Vif imaging)
O=C(Nc1cccc2ccccc12)c1ccc([N+](=O)[O-])s1	aDG glyco up 12.5 | aDG conf 5.7
O=C(NNc1ccnc2cc(Cl)ccc12)C1CCCCC1	aDG glyco up 10.0 | aDG conf inactive
O=C(/C=C/c1ccco1)Nc1ccc(-c2nc3ccccc3[nH]2)cc1	aDG glyco up 5.0 | aDG conf inactive
O=c1ccc(-c2ccc([N+](=O)[O-])cc2)nn1-c1ccccc1	none
Cc1cc2c(cc1C)C(=O)C(Br)=C(N)C2=O	aDG glyco up 6.1 | aDG conf inactive
Cc1nc2ccc3nc(NC(=O)c4ccc5c(c4)OCCO5)sc3c2s1	aDG glyco up 7.7 | aDG conf inactive
CCCC(=O)c1ccc(N2CCN(C(=O)c3ccccc3Br)CC2)c(F)c1	aDG glyco up 5.2 | aDG conf inactive
CC(C)c1c(C(=O)NN=Cc2cccc(OCc3ccc(F)cc3)c2)nnn1-c1nonc1N	none (no result: MsrA inh, MsrA act, aDG glyco up, Glyco luc inh, Vif imaging)
COc1ccccc1C(=O)N/C(=C\c1cn(C)c2ccccc12)C(=O)NCCN1CCOCC1	none (no result: UCH37 inh)
CN(C)CCNC(=O)c1cccc(-c2cnc3c(NC=O)cc(-c4ccc(F)cc4)cn23)c1	none (no result: UCH37 inh)
O=C(NN=Cc1cccnc1)c1ccc(F)cc1	none (no result: MsrA inh, MsrA act, aDG glyco up, Glyco luc inh, Vif imaging)
CC(C)Cn1c(N)c(C(=O)COC(=O)c2ccc(Br)cc2)c(=O)n(C)c1=O	aDG glyco up 3.4 | aDG conf 1.2
Cc1cc(C)cc(N=Cc2[nH]c3ccc(Br)c(Cl)c3c2O)c1	aDG glyco up 5.9 | aDG conf inactive
CN1CCN(S(=O)(=O)c2ccc(N(C)Cc3ccc(C(F)(F)F)cc3)c([N+](=O)[O-])c2)CC1	aDG glyco up 5.8 | aDG conf inactive
COc1ccc(-c2cc(-c3ccc(F)cc3)nc(N3CCN(C)CC3)n2)cc1	aDG glyco up 15.0 | aDG conf inactive
CC(CCc1oc2ccccc2c1-c1ccc(C)o1)=NO	none (no result: MsrA inh, MsrA act, aDG glyco up, Glyco luc inh, Vif imaging)
O=C(Nc1ccc(N2CCN(Cc3ccccc3Cl)CC2)cc1)c1cccnc1	none
C=CCN1C(=O)C(=c2sc3nc(=O)c(Cc4ccccc4)nn3c2=O)c2ccccc21	none (no result: MsrA inh, MsrA act, aDG glyco up, Glyco luc inh, Vif imaging)
COc1ccccc1Cc1c(-c2ccc(C#N)cc2)nc2c3ccccc3ccn12	aDG glyco up 8.9 (no result: UCH37 inh, Vif imaging) | aDG conf inactive
O=C(CC(c1ccccc1)c1cc(Cl)ccc1O)N1CCCC1 (configuration not stated)	none
CC(C)[C@H](NC(=O)NC1CCCC1)C(=O)O	none (no result: Vif imaging)
COc1ccc2cc(C=NNC(=O)c3ccc(CN(c4cccc(Cl)c4Cl)S(C)(=O)=O)cc3)c(Cl)nc2c1	none (no result: MsrA inh, MsrA act, aDG glyco up, Glyco luc inh, Vif imaging)
CN1C(=c2sc(=C3C(=O)N(c4ccccc4)NC3=Nc3ccccc3)n(C)c2=O)C(C)(C)c2ccccc21	none (no result: MsrA inh, MsrA act, aDG glyco up, Glyco luc inh, Vif imaging)
CNC(=O)/C=C/c1cccc(C(F)(F)F)c1	none
NC(=S)N/N=C/c1coc2c(ccc3ccccc32)c1=O	aDG glyco up 9.0 (no result: UCH37 inh) | aDG conf inactive
CC1(C)Oc2ccc3ccc(=O)oc3c2C(C=NO)C1=O (configuration not stated)	none (no result: MsrA inh, MsrA act, aDG glyco up, Glyco luc inh, Vif imaging)
CN(Cc1cnn(C)c1)C(=O)c1ccc(OC2CCN(CCc3ccccc3)CC2)cc1	none
c1ccc(-c2nnc(CN3CCN(C(c4ccccc4)c4ccccc4)CC3)o2)cc1	aDG glyco up 6.8 (no result: Vif imaging) | aDG conf inactive
CCN(CC)C(=O)NCc1c(C)cc(C)cc1C	aDG glyco up 46.8 (no result: MsrA inh) | aDG conf inactive
Cc1ccc(S(=O)(=O)c2c(N)n(Cc3ccco3)c3nc4ccccc4nc23)cc1	aDG glyco up 17.4 | aDG conf inactive
Cc1cc(C)cc(Nc2ccc(C(=O)O)cc2[N+](=O)[O-])c1	none
O=C(NCc1cccnc1)NC1(c2ccccc2)CC1	aDG glyco up 10.1 (no result: Vif imaging) | aDG conf inactive
Cn1cc(C(=O)NN=C/C(Br)=C\c2ccccc2)ccc1=O	none (no result: MsrA inh, MsrA act, aDG glyco up, Glyco luc inh, Vif imaging)
O=C(ON=C1CCSc2ccccc21)c1ccccc1	none (no result: MsrA inh, MsrA act, aDG glyco up, Glyco luc inh, Vif imaging)
c1ccc2cc(-c3cc4ccccn4c3)ccc2c1	aDG glyco up 5.2 | aDG conf inactive

Screens as filed in PubChem.
